Assay results as given in ChEMBL document CHEMBL2010740, “Synthesis and evaluation of 2-amido-3-carboxamide thiophene CB₂ receptor agonists for pain management” (Bioorg Med Chem Lett, 2012).
Activity calls are given as the source filed them.

Key:
[1] = target: T1, Cannabinoid receptor 2 (Rattus norvegicus) (UniProt Q9QZN9); assay: Agonist activity at rat recombinant CB2 receptor expressed in HEK293 cells assessed as inhibition of forskolin-induced cAMP production after 20 mins by ELISA relative to CP55940; assay type: functional, cell-based
T1 sequence (whole entry): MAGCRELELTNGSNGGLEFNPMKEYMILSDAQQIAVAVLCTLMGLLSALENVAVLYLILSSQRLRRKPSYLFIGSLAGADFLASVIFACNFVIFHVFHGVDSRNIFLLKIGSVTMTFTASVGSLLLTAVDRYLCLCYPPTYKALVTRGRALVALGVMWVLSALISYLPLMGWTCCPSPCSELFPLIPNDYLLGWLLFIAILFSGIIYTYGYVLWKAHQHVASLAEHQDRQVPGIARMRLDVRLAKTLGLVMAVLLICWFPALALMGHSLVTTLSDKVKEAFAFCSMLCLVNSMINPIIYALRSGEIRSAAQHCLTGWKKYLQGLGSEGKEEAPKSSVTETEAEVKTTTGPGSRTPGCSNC
Summary of the method: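 cAMP assay in HEK 293 cells stably expressing the relevant CB receptor, with a fixed concentration of forskolin. cAMP was quantified by ELISA. Activation is given as percent of the CP-55,940 control response.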

Rattus norvegicus [2] = assay: Analgesic activity in ip dosed rat chronic constriction injury model of neuropathic pain assessed as reduction in mechanical allodynia administered 2 weeks post-surgery measured after 30 mins; assay type: functional, organism-based
[3] = Plasma clearance in rat at 3 umol/kg, iv; assay type: ADME, organism-based
[4] = Half life in rat at 10 umol/kg, po; assay type: ADME, organism-based; conditions: in vivo
[5] = AUC in rat at 3 umol/kg, iv; assay type: ADME, organism-based; conditions: plasma
[6] = Metabolic stability in human microsomes assessed as compound remaining after 30 mins; assay type: ADME, Microsome; conditions: read-out: Stability
Summary of the method: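 Metabolic stability: compound incubated with human or rat liver microsomes. Percent parent remaining was measured after 30 min.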

Rattus norvegicus [7] = assay: Analgesic activity in rat spinal nerve ligation model of neuropathic pain assessed as […] at 3 umol/kg, ip administered 2 weeks post-surgery measured after 30 mins; assay type: functional; parameters: scale not given: the % may be the effect or the level left
Summary of the method: (§1)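 Rat spinal nerve ligation (Chung) neuropathic pain model. Dosing was intraperitoneal, two weeks after surgery and 30 min before testing. Read-out was mechanical allodynia (paw withdrawal threshold), given as a dose–response.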

[8] = Tmax in rat at 10 umol/kg, ip; assay type: ADME, organism-based; conditions: in vivo
Cannabinoid receptor 2 [9] = target: T2, Cannabinoid receptor 2 (Rattus norvegicus, UniProt Q9QZN9); assay: Agonist activity at rat recombinant CB2 receptor expressed in HEK293 cells co-expressing chimeric Gaq/o protein by FLIPR assay by FLIPR assay; assay type: functional, cell-based
T2 sequence (Q9QZN9 whole entry): T1 sequence (whole entry)
Summary of the method: (§2)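 FLIPR functional assay in HEK 293 cells stably co-expressing chimeric Gαq/o protein and the CB receptor. Net peak evoked response was compared with the peak response to CP-55,940.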

Rattus norvegicus [10] = assay: Analgesic activity in rat complete Freund's adjuvant model of chronic inflammatory pain assessed as latency in paw withdrawal at 100 umol/kg, po administered 48 hrs after CFA-challenge measured after 60 mins; assay type: functional
Rattus norvegicus [11] = assay: Analgesic activity in rat complete Freund's adjuvant model of chronic inflammatory pain assessed as reduction in thermal hyperalgesia at 3 umol/kg, ip administered 48 hrs after CFA-challenge measured after 60 mins; assay type: functional, organism-based
Rattus norvegicus [12] = assay: Analgesic activity in rat complete Freund's adjuvant model of chronic inflammatory pain assessed as reduction in thermal hyperalgesia at 10 umol/kg, ip; assay type: functional; parameters: scale not given: the % may be the effect or the level left
Summary of the method: (§3)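 Rat CFA inflammatory pain model. Read-out was thermal hyperalgesia in the CFA-injected right paw, with the left paw as control. Test compound and the CB₂ antagonist SR-144528 (10 µmol/kg ip) were given alone and combined, with vehicle controls.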

[13] = Plasma protein binding in rat; assay type: ADME, cell-free; conditions: read-out: PPB (converted)
[14] = Plasma protein binding in human; assay type: ADME, cell-free; conditions: read-out: PPB (converted)
Rattus norvegicus [15] = assay: Analgesic activity in rat spinal nerve ligation model of neuropathic pain assessed as […] at 30 umol/kg, ip administered 2 weeks post-surgery measured after 30 mins; assay type: functional; parameters: scale not given: the % may be the effect or the level left; summary of the method: as §1
Rattus norvegicus [16] = assay: Analgesic activity in po dosed rat complete Freund's adjuvant model of chronic inflammatory pain assessed as latency in paw withdrawal administered 48 hrs after CFA-challenge measured after 60 mins; assay type: functional, organism-based
[17] = Half life in rat at 3 umol/kg, iv; assay type: ADME, organism-based; conditions: in vivo
Cannabinoid receptor 2 [18] = target: T3, Cannabinoid receptor 2 (Homo sapiens, UniProt P34972); assay: Agonist activity at human recombinant CB2 receptor expressed in HEK293 cells co-expressing chimeric Gaq/o protein by FLIPR assay; assay type: functional, cell-based; summary of the method: as §2
T3 sequence (P34972 whole entry): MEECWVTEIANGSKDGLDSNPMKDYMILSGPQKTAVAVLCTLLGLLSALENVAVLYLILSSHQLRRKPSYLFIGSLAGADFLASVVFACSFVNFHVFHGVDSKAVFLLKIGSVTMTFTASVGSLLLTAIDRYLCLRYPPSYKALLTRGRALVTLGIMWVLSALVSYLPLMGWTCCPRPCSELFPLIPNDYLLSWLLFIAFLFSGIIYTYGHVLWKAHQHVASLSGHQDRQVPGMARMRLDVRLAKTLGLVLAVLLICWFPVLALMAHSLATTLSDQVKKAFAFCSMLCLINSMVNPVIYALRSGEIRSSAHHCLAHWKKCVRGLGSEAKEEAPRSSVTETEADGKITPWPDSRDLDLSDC

Rattus norvegicus [19] = assay: Analgesic activity in rat complete Freund's adjuvant model of chronic inflammatory pain assessed as reduction in thermal hyperalgesia at 10 umol/kg, ip co-administered with CB2 antagonist SR144528; assay type: functional; parameters: scale not given: the % may be the effect or the level left; summary of the method: as §3
Cannabinoid receptor 2 [20] = target: T3, Cannabinoid receptor 2; assay: Displacement of [3H]CP-55940 from human recombinant CB2 receptor expressed in HEK293 cells after 90 mins; assay type: cell-based
Summary of the method: (§4)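 Competitive binding: [³H]CP-55,940 displaced from membranes of HEK 293 cells stably transfected with human or rat CB₂, or CHO cells stably transfected with human or rat CB₁. Reported as pKi. Determinations >2 (duplicate of duplicate).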

[21] = Oral bioavailability in rat at 10 umol/kg, ip; assay type: ADME, organism-based; conditions: in vivo, intraperitoneal
Rattus norvegicus [22] = assay: Analgesic activity in ip dosed rat spinal nerve ligation model of neuropathic pain assessed as […] administered 2 weeks post-surgery measured after 30 mins; assay type: functional, organism-based; summary of the method: as §1
Rattus norvegicus [23] = assay: Analgesic activity in rat chronic constriction injury model of neuropathic pain assessed as reduction in mechanical allodynia at 10 umol/kg, ip administered 2 weeks post-surgery measured after 30 mins; assay type: functional; parameters: scale not given: the % may be the effect or the level left
Cannabinoid receptor 1 [24] = target: Cannabinoid receptor 1 (Homo sapiens, UniProt P21554); assay: Displacement of [3H]CP-55940 from human recombinant CB1 receptor expressed in CHO cells after 90 mins; assay type: cell-based; summary of the method: as §4
Cannabinoid receptor 1 (Homo sapiens, UniProt P21554), sequence (P21554 whole entry): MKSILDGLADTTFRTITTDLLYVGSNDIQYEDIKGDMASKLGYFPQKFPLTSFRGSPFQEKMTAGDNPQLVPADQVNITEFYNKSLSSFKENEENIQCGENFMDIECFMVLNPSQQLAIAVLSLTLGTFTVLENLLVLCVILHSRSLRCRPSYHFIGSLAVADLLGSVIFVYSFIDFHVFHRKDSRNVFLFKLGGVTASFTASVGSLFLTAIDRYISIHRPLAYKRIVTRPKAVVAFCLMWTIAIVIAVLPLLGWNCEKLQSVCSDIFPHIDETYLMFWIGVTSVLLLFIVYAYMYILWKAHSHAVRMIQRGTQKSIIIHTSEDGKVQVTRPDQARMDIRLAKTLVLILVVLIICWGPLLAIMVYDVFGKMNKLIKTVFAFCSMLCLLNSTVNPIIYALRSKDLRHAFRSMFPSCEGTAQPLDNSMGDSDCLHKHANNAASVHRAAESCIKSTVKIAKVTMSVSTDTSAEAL

Cannabinoid receptor 1 [25] = target: Cannabinoid receptor 1 (Rattus norvegicus, UniProt P20272); assay: Displacement of [3H]CP-55940 from rat recombinant CB1 receptor expressed in CHO cells after 90 mins; assay type: cell-based; summary of the method: as §4
Cannabinoid receptor 1 (Rattus norvegicus, UniProt P20272), sequence (P20272 whole entry): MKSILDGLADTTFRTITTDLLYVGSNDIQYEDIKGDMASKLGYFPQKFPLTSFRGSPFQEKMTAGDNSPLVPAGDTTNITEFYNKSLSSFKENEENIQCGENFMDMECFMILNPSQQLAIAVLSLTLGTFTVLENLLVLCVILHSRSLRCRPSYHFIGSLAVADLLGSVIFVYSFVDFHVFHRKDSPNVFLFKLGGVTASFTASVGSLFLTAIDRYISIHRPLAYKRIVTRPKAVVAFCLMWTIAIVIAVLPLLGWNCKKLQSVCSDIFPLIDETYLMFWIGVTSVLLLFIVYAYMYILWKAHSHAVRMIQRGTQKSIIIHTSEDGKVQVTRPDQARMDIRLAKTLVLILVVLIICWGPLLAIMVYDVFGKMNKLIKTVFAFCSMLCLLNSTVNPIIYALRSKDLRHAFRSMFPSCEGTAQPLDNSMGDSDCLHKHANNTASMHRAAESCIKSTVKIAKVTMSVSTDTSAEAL

Rattus norvegicus [26] = assay: Analgesic activity in rat incision model of post-operative pain assessed as reduction in paw withdrawal latency at 10 umol/kg, ip administered 90 mins post-surgical incision measured after 30 mins; assay type: functional; parameters: scale not given: the % may be the effect or the level left

Compound: CCCNC(=O)c1c(NC(=O)C23CC4CC(CC2C4)C3)sc2c1CCOC2
- Imax [1]: 72%
- Activity (Rattus norvegicus [2]): Dose-dependent effect
- clearance [3]: 63.3 mL/min/kg
- half-life [4]: 96 min
- AUC [5]: 320 ng·h/mL
- remaining at 0.5 h [6]: 9%
- Activity (Rattus norvegicus [7]): 8%
- Tmax [8]: 36 min
- IC50 (Cannabinoid receptor 2 [9]): 1550 nM
- Activity (Rattus norvegicus [10]): 58%
- Activity (Rattus norvegicus [11]): Active
- Activity (Rattus norvegicus [12]): 91%
- fraction unbound [13]: 0.03
- fraction unbound [14]: 0.02
- Activity (Rattus norvegicus [15]): 60%
- Activity (Rattus norvegicus [16]): Dose-dependent effect
- half-life [17]: 90 min
- IC50 (Cannabinoid receptor 2 [18]): 70.8 nM
- Activity (Rattus norvegicus [19]): 24%
- Ki (Cannabinoid receptor 2 [20]): 20.9 nM
- bioavailability [21]: 96%
- Activity (Rattus norvegicus [22]): Dose-dependent effect
- Activity (Rattus norvegicus [23]): 55%
- Ki (Cannabinoid receptor 1 [24]): 1550 nM
- Ki (Cannabinoid receptor 1 [25]): 302 nM
- Activity (Rattus norvegicus [26]): 45%
